Yeast life ext – compounds extending yeast replicative lifespan, primary screen, S. cerevisiae, OD615; inhibition of the nicotinamide effect, % at 10 µM; S. cerevisiae growth with nicotinamide; deaD strain in restrictive glucose medium; actives 0.68% (n = 130,000);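 active = inhibition above a set limit, placed 3 SD over the median of all compounds, cut at about 26% in these data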;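 also: 0% = nicotinamide-treated wells and 100% = cells grown without nicotinamide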
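Measured by: optical density (absorbance) at 615 nm; System: modified budding yeast, DeaD strain; Medium: restrictive CSMM-D dextrose medium; Timing: 4 h preincubation then 48 h treatment at 30 °C.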
Mdm2 ligase inh – MDM2-luciferase reporter signal enhancers, primary screen, MDM2 E3 ligase inhibitor project, cell-based, luminescence, 1536-well | E3 ubiquitin-protein ligase Mdm2 (Homo sapiens), Q00987 | cell-based MDM2 ubiquitination luciferase reporter, 2 h; 0 = plate control, 100 = twice control, blank-subtracted | signal enhancement, % at 5 µM | actives 0.11% (n = 210,000);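 active = signal enhancement of 30% or more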;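 also: luminescence tracks abundance of the self-degrading MDM2-luciferase fusion protein; higher signal means inhibition of MDM2 E3 ligase activity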
Target sequence (Q00987 whole entry, looked up, the tested form may be a part): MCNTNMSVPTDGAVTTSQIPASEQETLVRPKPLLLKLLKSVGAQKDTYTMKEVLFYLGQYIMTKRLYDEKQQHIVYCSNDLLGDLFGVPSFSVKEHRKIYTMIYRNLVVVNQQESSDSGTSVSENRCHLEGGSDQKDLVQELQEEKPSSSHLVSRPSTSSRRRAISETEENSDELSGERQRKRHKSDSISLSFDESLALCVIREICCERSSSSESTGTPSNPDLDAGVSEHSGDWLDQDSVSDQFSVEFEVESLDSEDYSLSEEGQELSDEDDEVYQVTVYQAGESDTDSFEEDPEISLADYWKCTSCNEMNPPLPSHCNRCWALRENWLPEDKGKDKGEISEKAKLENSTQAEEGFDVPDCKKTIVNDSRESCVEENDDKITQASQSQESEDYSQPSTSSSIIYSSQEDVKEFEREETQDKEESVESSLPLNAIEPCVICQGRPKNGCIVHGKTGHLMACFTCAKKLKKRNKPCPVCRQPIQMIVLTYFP
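Assay system: stable mammalian line carrying autodegrading MDM2–luciferase fusion reporter; amount: 2000 cells seeded into each well; buffer or medium: DMEM; benchmarks: plate control and blank wells; signal: luciferase luminescence; timing: 2 h compound exposure at 37 °C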
INS promoter inh – inhibitors of insulin promoter-driven GFP, primary screen, imaging, TRM-6 cells, eGFP reporter, cell count. actives 0.9% (n = 130,000). inhibition, % at 2 µM. reporter expression induced with tamoxifen;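 active = inhibition above the mean plus 3 SD, with well images judged a real hit on visual review, cut at about 60% in these data, passing the limit was not always enough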
RAM inhibit – inhibitors of the yeast RAM network, primary screen, dse1pr::URA3 reporter, 5-FOA selection. S. cerevisiae dse1pr::URA3 reporter, 5-FOA growth OD615, 2 d; analog-sensitive cbk1-as2 kinase mutant strain. inhibition, % at 50 µM. actives 1.8% (n = 190,000). AID 868, 2007;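 active = inhibition above a set limit, 3 SD over mean compound inhibition, cut at about 8.4% in these data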;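 also: 0% = DMSO-only wells with no growth and 100% = 10 µM 1-NA-PP1 full growth; inhibition rescues growth on 5-FOA so higher OD means more RAM inhibition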
Yeast growth inh – growth inhibitors of yeast BB579 in restrictive medium, primary screen, yeast lifespan-shortening project, S. cerevisiae; inhibition, % at 10 µM; AID 804, 2007; OD615, 48 h; actives 0.51% (n = 140,000);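 active = inhibition above a set limit, 3 SD over the mean compound inhibition, cut at about 44% in these data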
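controls = amphotericin B 10 µg/mL, positive | assay system = DeaD yeast strain BB579 | schedule = 48 h compound exposure at 30 °C after 4 h preincubation | detection = OD615 turbidity measurement | medium = restrictive CSMM-D medium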
Measles CPE – compounds protecting cells from measles virus cytopathic effect, primary screen, measles RdRp inhibitor project, single point, MLSMR library, absorbance; protection (pct of control), % at 4 µM; actives 1.5% (n = 140,000); AID 841, 2007; Measles virus-infected cells, CPE protection; in the data active = protection mostly above about 24%, no sharp cut-off; inactive = mostly below about 26%
Numbers without * were called inactive; · = no result given. In the library only some 4% were active in any assay of this set; here they are far more common.

SMILES	Yeast life ext	Mdm2 ligase inh	INS promoter inh	RAM inhibit	Yeast growth inh	Measles CPE
COc1ccc(NC(=O)c2csc(Cc3ccc(Cl)cc3)n2)cc1	·	-24.1	-38.5	11.1*	·	·
CCOC(=O)CN(C(=O)CSc1nnc(COc2ccc(OC)cc2)n1C)c1ccccc1	-2.8	-9.9	·	-1.4	-23.4	5.5
CCCNC(=O)Cn1cnc2sc(C(=O)NCCN(CC)CC)c(C)c2c1=O	-5.8	-13.5	·	1.1	-38.7	36.9*
O=C(Cc1ccc(F)cc1)N/N=C/c1ccncc1	0.4	-11.8	-36.5	1.6	-2.5	18.6
Cc1ccc(-n2c(SCC(=O)N3CC(=O)Nc4ccccc43)nc3ccccc3c2=O)cc1	-5.4	-5.3	·	1.7	-13.8	32.8*
CNc1oc(-c2cccc3ccccc23)nc1C#N	-15.4	-2.9	22.6	2.6	-32.8	5.3
CN(C)c1ccc(/C=c2/sc3n(c2=O)NC2(c4ccccc4)N(C)C(=O)N(C)C2(c2ccccc2)N=3)cc1 (stereo not drawn)	-0.7	0.8	-93.8	1.6	-10.5	19.2
Nn1c(SCC(=O)Nc2ccc(S(=O)(=O)N3CCCC3)cc2)nnc1C(F)(F)F	-12.2	-1.4	-61.9	0.7	-78.4	9.6
O=C(Cn1cnc2c(oc3ccccc32)c1=O)NCc1ccco1	-4.9	-0.4	81.8*	1.2	-58.0	4.0
Cc1cc(C(=O)OCC(=O)Nc2ccc(F)cc2F)c(C)o1	-8.4	·	·	3.6	-53.8	37.1*
CCCc1ccc(-c2cc(C(=O)Nc3ccc([N+](=O)[O-])cn3)c3ccccc3n2)cc1	-0.8	-5.1	·	3.1	-12.4	17.3
O=C(O)/C=C/c1ccc(-n2ccnc2)cc1	·	-14.3	·	·	·	·
O=C(NCCOc1nc(N2CCCCC2)nc(N2CCCCC2)n1)Nc1ccccc1	·	-2.3	·	3.0	·	·
CC(C)CSC1=NSC2=NC(=O)/C(=C\c3coc4ccccc4c3=O)C(=N)N12	·	-1.6	-75.0	9.0*	·	·
CC(N=Cc1cccc(O)c1O)c1ccccc1 (stereo not drawn)	-10.3	-24.7	-69.6	-0.8	96.5*	19.9
CCOCCCn1c(=S)[nH]c2cc(C(=O)NCCN(CC)CC)ccc2c1=O	-5.7	-5.1	·	-0.3	8.0	33.7*
CCOC(=O)C1CCCN(C(=O)c2ccc3c(=O)n(CCOC)c(=S)[nH]c3c2)C1 (stereo not drawn)	·	·	-23.7	2.3	-28.5	27.9*
Cc1ccc(NC(=O)CCC(=O)OCC(=O)c2ccc(-c3ccccc3)cc2)cc1	-4.7	-7.9	8.3	1.6	14.9	6.7
COc1ccc(COC(=O)C2=C(C)NC(=O)NC2c2ccc(O)c(OC)c2)cc1 (stereo not drawn)	-4.4	-72.4	·	-0.4	-7.6	3.3
Cc1ccc(S(=O)(=O)c2ccc(Cl)cc2)cc1S(=O)(=O)N(C)CC(=O)O	1.2	0.2	·	2.6	-26.5	13.9
CCOC(=O)C1CCCN(S(=O)(=O)c2cccs2)C1 (stereo not drawn)	-5.5	-4.2	-462.5	4.8	-18.6	28.6*
Cc1cc(C)nc(N/N=C/C2=C(N3CCOCC3)C(=C\c3ccc(Cl)cc3)/CC2)n1	-2.5	18.8	9.1	1.2	51.7*	8.9
CCOC(=O)Cc1nnc(NC(=O)COc2ccc(OC)cc2)s1	-9.1	-13.1	20.0	1.9	-28.4	22.7*
O=C(Nc1ccccc1[N+](=O)[O-])c1cccnc1Cl	-1.8	6.0	3.1	1.2	-28.8	1.8
O=C(/C=C/c1cccs1)Nc1cccc(NC(=O)/C=C/c2cccs2)n1	-4.7	-18.5	·	2.3	-48.4	90.0*
SMILES	Yeast life ext	Mdm2 ligase inh	INS promoter inh	RAM inhibit	Yeast growth inh	Measles CPE
CCCN(CCC)C(=O)CSc1nc2ccccc2c(=O)n1CC1COc2ccccc2O1 (stereo not drawn)	-16.1	-2.3	25.7	9.0*	-37.8	4.6
CCc1ccc(N(C(=O)Cc2cccs2)C(C(=O)NC2CCCCC2)c2cn(C)nc2C)cc1 (stereo not drawn)	7.5	-7.3	-8.7	8.5*	-54.9	3.8
CCCCn1c(=O)[nH]c(=O)c2c(C(=O)OCC)cc(-c3ccc(OC(F)F)cc3)nc21	·	-18.1	17.6	2.5	·	·
Cn1cc(Br)c(C(=O)Nc2c(F)c(F)c(F)c(F)c2F)n1	-2.9	-6.0	0.0	0.4	-4.5	22.5
COc1cc(OC)nc(NC(=O)CS(=O)(=O)c2ccccc2)n1	·	·	45.2	-1.0	55.5*	10.9
CC(C)CSC1=NSC2=NC(=O)/C(=C\c3ccccc3)C(=N)N12	·	-5.3	0.0	6.3	·	·
Nc1nnnn1/N=C/c1ccc(O)cc1	-7.0	-18.6	·	1.6	-11.0	49.8*
Cc1cc(C)c(S(=O)(=O)c2ccccc2)c(OC(=O)c2cc(F)c(F)cc2Cl)n1	43.4*	35.3*	9.3	0.6	-67.5	4.0
O=C(Cn1cnc2c(oc3ccccc32)c1=O)NCC1CCCO1 (stereo not drawn)	-21.5	-2.9	-17.9	-1.1	-1.5	27.1*
O=C(Nc1ccc(F)cc1F)c1sccc1SCc1cccc(C(F)(F)F)c1	-3.9	3.1	-2.2	1.7	-27.7	8.9
FC(F)(F)c1ccccc1NC(=S)N/N=C1\CC2CC=CC12 (stereo not drawn)	·	-19.4	·	-0.7	·	·
S=C(Nc1ccc(Cl)cc1)c1nc2ccccc2s1	7.1	-8.3	·	8.4*	-67.4	6.7
CCN(CC)CC#CCC(OC)(c1ccccc1)c1ccccc1	·	-6.7	·	0.7	·	·
CCCOc1ccc(C2C(C(=O)c3ccco3)=C(O)C(=O)N2CCN2CCOCC2)cc1OC (stereo not drawn)	-22.2	-1.5	-6.2	0.4	-31.0	46.9*
CCOC(=O)c1c(C)nc2sc(C(=O)Nc3ccc(OC)cc3)c(N)c2c1-c1ccc(OC)cc1	-10.9	-1.6	-8.6	8.7*	-49.5	3.8
Cn1cc(Br)c(C(=O)Nc2nccs2)n1	-4.8	4.0	-8.3	-0.9	-19.8	31.7*
CCCCC(=O)NC(=S)Nc1c(C)cc(Br)cc1C	-5.2	-4.4	-21.4	1.9	-52.1	4.9
CCN(CC)C(=O)CN1CCN(c2ncccn2)CC1	-5.5	53.1*	·	0.9	-5.0	14.1
COc1cc(CNCCNC(=O)c2nonc2N)ccc1OCc1ccc(Cl)cc1	·	-12.0	·	0.5	·	·
CCn1c(SCC(=O)Nc2nc3ccccc3s2)nnc1-c1ccc(OC)cc1	-3.2	-14.4	4.8	9.8*	-18.6	5.1
CC1CCCCN1C(=O)c1ccc(NC(=O)c2ccccc2Cl)cc1 (stereo not drawn)	·	-2.0	2.3	1.4	·	·
CCOC(=O)N1CCC(N2C(=O)c3ccccc3C2Nc2c(C)cccc2C)CC1 (stereo not drawn)	-11.7	-7.0	·	0.9	-23.0	5.3

Bioassay records (PubChem BioAssay)
